From ChEMBL document CHEMBL1275265, “Synthesis and biological evaluation of N-antipyrine-4-substituted amino-3-chloromaleimide derivatives” (Eur J Med Chem, 2010)
Converted amounts (≈) assume the structure as drawn. The source made the active and inactive calls. The rule behind the calls is not given here.

Assays:
Salmonella typhimurium = assay: Antibacterial activity against Salmonella Typhimurium ATCC 14028 at < 100 ug/mL by agar dilution method; type: functional, organism-based; conditions: Salmonella enterica subsp. enterica serovar Typhimurium
How it was run: (§1)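 Agar dilution on 1 mL Mueller-Hinton agar slants. Compounds were serially two-fold diluted in DMSO (final DMSO ≤2%) to give 10–100 µg/mL in the medium. Bacteria were grown on MHA at 35 °C for 24 h, suspended in 0.86% saline at 1.5 × 10^8 cell/mL (0.5 McFarland), and 1 µL was added per slant. Slants were incubated at 35 °C. Drug-free blank included; each assay run three times; MIC recorded.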

Proteus mirabilis = assay: Antibacterial activity against Proteus mirabilis ATCC 25933 at < 100 ug/mL by agar dilution method; type: functional, organism-based; how it was run: as §1
Aspergillus flavus = assay: Antifungal activity against Aspergillus flavus ATCC 9170 by agar dilution method; type: functional, organism-based
How it was run: (§2)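 Filamentous fungi (hyalohyphomycetes, dermatophytes) were grown on SDA. Spore suspensions were set to 1.0–5.0 × 10^6 spores/mL by hemocytometer count. 1 µL was inoculated onto 1 mL SDA slants holding compound at 10–100 µg/mL (two-fold DMSO dilutions, final DMSO ≤2%), then incubated at 28–30 °C. Drug-free blank and ketoconazole control included; repeated three times; MIC determined.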

Aspergillus niger = assay: Antifungal activity against Aspergillus niger ATCC 9092 by agar dilution method; type: functional, organism-based; how it was run: as §2
Microsporum canis = assay: Antifungal activity against Microsporum canis C112 by agar dilution method; type: functional, organism-based; how it was run: as §2
Candida albicans = assay: Antifungal activity against Candida albicans ATCC 10231 by agar dilution method; type: functional, organism-based
How it was run: (§3)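 Yeasts were grown on Sabouraud dextrose agar and adjusted to 1.0–5.0 × 10^6 cell/mL (0.5 McFarland). Agar dilution used 1 mL SDA slants holding two-fold DMSO dilutions of compound at 10–100 µg/mL, with final DMSO ≤2%. 1 µL of inoculum was added per slant, then incubated at 35 °C. Drug-free blank and ketoconazole positive control included; triplicate runs; MIC read.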

Pichia kudriavzevii = assay: Antifungal activity against Candida krusei ATCC 6582 by agar dilution method; type: functional, organism-based; how it was run: as §3
[1] = tested on: Staphylococcus saprophyticus; assay: Antibacterial activity against Staphylococcus saprophyticus ATCC 35552 at < 100 ug/mL by agar dilution method; type: functional, organism-based; how it was run: as §1
Streptococcus agalactiae = assay: Antibacterial activity against Streptococcus agalactiae ATCC 13813 at < 100 ug/mL by agar dilution method; type: functional; how it was run: as §1
Pseudomonas aeruginosa = assay: Antibacterial activity against Pseudomonas aeruginosa ATCC 27853 at < 100 ug/mL by agar dilution method; type: functional, organism-based; how it was run: as §1
Staphylococcus aureus = assay: Antibacterial activity against Staphylococcus aureus ATCC 6538P at < 100 ug/mL by agar dilution method; type: functional, organism-based; how it was run: as §1
Aspergillus fumigatus = assay: Antifungal activity against Aspergillus fumigatus ATCC 26934 by agar dilution method; type: functional; how it was run: as §2
Cryptococcus neoformans = assay: Antifungal activity against Cryptococcus neoformans ATCC 32264 by agar dilution method; type: functional; how it was run: as §3
Nannizzia gypsea = assay: Antifungal activity against Microsporum gypseum C115 by agar dilution method; type: functional; how it was run: as §2
Rhizopus = assay: Antifungal activity against Rhizopus CL35 by agar dilution method; type: functional; how it was run: as §2
[2] = tested on: Trichophyton mentagrophytes; assay: Antifungal activity against Trichophyton mentagrophytes ATCC 9972 by agar dilution method; type: functional; how it was run: as §2
Trichophyton rubrum = assay: Antifungal activity against Trichophyton rubrum C137 by agar dilution method; type: functional; how it was run: as §2
Bacillus cereus = assay: Antibacterial activity against Bacillus cereus ATCC 14579 at < 100 ug/mL by agar dilution method; type: functional; how it was run: as §1
Bacillus subtilis = assay: Antibacterial activity against Bacillus subtilis ATCC 23858 at < 100 ug/mL by agar dilution method; type: functional, organism-based; how it was run: as §1
Enterobacter cloacae = assay: Antibacterial activity against Enterobacter cloacae ATCC 35030 at < 100 ug/mL by agar dilution method; type: functional, organism-based; how it was run: as §1
Escherichia coli = assay: Antibacterial activity against Escherichia coli ATCC 11775 at < 100 ug/mL by agar dilution method; type: functional, organism-based; how it was run: as §1
[3] = Toxicity in Artemia salina assessed as mortality after 24 hrs; type: organism-based; conditions: in vivo
How it was run: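 Artemia salina hatched at pH 9.0 (Na2CO3), 25 °C, strong aeration, continuous light (2000 Lux). Phototropic nauplii were collected about 12 h after hatching, and groups of 10 were exposed per well to various compound concentrations for 24 h. Survivors were counted and % deaths calculated.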

Mus musculus [4] = assay: Ratio of acetyl salicylic acid ID50 to compound ID50 for inhibition of acetic acid-induced abdominal contraction in ip dosed Swiss mouse; type: functional, Abdominal cavity
Mus musculus [5] = assay: Ratio of metamizole ID50 to compound ID50 for inhibition of acetic acid-induced abdominal contraction in ip dosed Swiss mouse; type: functional, Abdominal cavity
Mus musculus [6] = assay: Antinociceptive activity in Swiss mouse assessed as inhibition of formalin-induced paw licking activity at 10 mg/kg, ip administered 30 mins before formalin challenge measured after 5 mins; type: functional; conditions: route intraperitoneal
How it was run: (§4)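 Formalin test in mice pretreated i.p. with vehicle or 10 mg/kg test agent 30 min before formalin injection. Animals were acclimatized 5 min in a glass cylinder with an angled mirror. Licking time was recorded for the early phase (0–5 min) and the late phase (15–30 min) after formalin. Values are mean ± S.E.M.; ANOVA with Dunnett's test.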

Mus musculus [7] = assay: Antinociceptive activity in Swiss mouse assessed as inhibition of formalin-induced paw licking activity at 10 mg/kg, ip administered 30 mins before formalin challenge measured after 15 to 30 mins; type: functional; conditions: route intraperitoneal; how it was run: as §4
Mus musculus [8] = assay: Antinociceptive activity in Swiss mouse assessed as inhibition of acetic acid-induced writhing at 10 mg/kg, ip administered 30 mins before acetic acid challenge measured after 20 mins relative to control; type: functional; conditions: route intraperitoneal
How it was run: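 Mice were given 10 mg/kg i.p. in Tween 80/0.9% NaCl (Tween ≤5%) 30 min before i.p. 0.6% acetic acid, at 20–22 °C. Abdominal constrictions plus hind-limb stretching were counted cumulatively over 20 min in individual funnels. Groups of six, randomized and blinded. Inhibition was calculated versus vehicle controls (10 ml/kg i.p.); ANOVA with Dunnett's test.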

Mus musculus [9] = assay: Antinociceptive activity in Swiss mouse assessed as inhibition of acetic acid-induced abdominal contraction at 0.1 to 100 mg/kg, ip administered 30 mins before acetic acid challenge measured after 20 mins relative to control; type: functional, Abdominal cavity; conditions: dose mg/kg 0.1-100; route intraperitoneal
How it was run: (§5)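 Writhing dose-response in mice: compounds at 0.1–10 mg/kg and standard drugs at 10–100 mg/kg, i.p. in Tween 80/saline, 30 min before i.p. 0.6% acetic acid. Constrictions and stretches were counted for 20 min at 20–22 °C, with six to eight animals per group. ID50 (dose halving the response versus control) was given as geometric mean with 95% confidence limits.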

Mus musculus [10] = assay: Antinociceptive activity in ip dosed Swiss mouse assessed as inhibition of acetic acid-induced abdominal contraction administered 30 mins before acetic acid challenge measured after 20 mins; type: functional; conditions: Abdominal cavity, read-out: ID50 (the source's name); how it was run: as §5

SMILES	Activity (Salmonella typhimurium)	Activity (Proteus mirabilis)	Activity (Aspergillus flavus)	Activity (Aspergillus niger)	Activity [1]	Activity (Streptococcus agalactiae)	Activity (Pseudomonas aeruginosa)	Activity (Staphylococcus aureus)	MIC (Aspergillus fumigatus) [mg/L]	MIC (Cryptococcus neoformans) [mg/L]	MIC (Nannizzia gypsea) [mg/L]	MIC (Rhizopus) [mg/L]	MIC [2] [mg/L]	MIC (Trichophyton rubrum) [mg/L]	Activity (Bacillus cereus)	Activity (Bacillus subtilis)	Activity (Enterobacter cloacae)	Activity (Escherichia coli)	LC50 at 24 h [3] [mg/L]	inhibition in vivo at 10 mg/kg (Mus musculus [8]) [%]	also measured
Cc1c(N2C(=O)C(Cl)=C(Nc3ccc(F)cc3)C2=O)c(=O)n(-c2ccccc2)n1C	inactive	inactive	Active	Active	inactive	inactive	inactive	inactive	> 100	> 100	100 (≈ 234 µM)	> 100	> 100	> 100	inactive	inactive	inactive	inactive	> 1000	93.2	Activity (Microsporum canis): Active; Activity (Candida albicans): Active; Activity (Pichia kudriavzevii): Active; Ratio (Mus musculus [4]): 182; Ratio (Mus musculus [5]): 222; inhibition in vivo at 10 mg/kg (Mus musculus [6]): 28.9%; inhibition in vivo at 10 mg/kg (Mus musculus [7]): 4.5%; inhibition (INH) (Mus musculus [9]): 96.7%; ED50 (Mus musculus [10]): 0.73 µmol/kg
CC(=O)N1CCN(c2ccc(OCC3COC(Cn4ccnc4)(c4ccc(Cl)cc4Cl)O3)cc2)CC1 (configuration not stated) [KETOCONAZOLE]									7 (≈ 13.2 µM)	5 (≈ 9.41 µM)	6 (≈ 11.3 µM)	15 (≈ 28.2 µM)	8 (≈ 15.1 µM)	3 (≈ 5.65 µM)							
CCc1ccc(NC2=C(Cl)C(=O)N(c3c(C)n(C)n(-c4ccccc4)c3=O)C2=O)cc1	inactive	inactive	Active	Active	inactive	inactive	inactive	inactive	> 100	> 100	100 (≈ 229 µM)	> 100	> 100	> 100	inactive	inactive	inactive	inactive	> 1000	49.5	Activity (Microsporum canis): Active; Activity (Candida albicans): Active; Activity (Pichia kudriavzevii): Active
Cc1c(N2C(=O)C(Cl)=C(Nc3ccc(Br)cc3)C2=O)c(=O)n(-c2ccccc2)n1C	inactive	inactive	Active	Active	inactive	inactive	inactive	inactive	> 100	> 100	> 100	100 (≈ 205 µM)	> 100	> 100	inactive	inactive	inactive	inactive	> 1000	97.5	Activity (Microsporum canis): Active; Activity (Candida albicans): Active; Activity (Pichia kudriavzevii): Active; Ratio (Mus musculus [4]): 233; Ratio (Mus musculus [5]): 284; inhibition in vivo at 10 mg/kg (Mus musculus [6]): 11.4%; inhibition in vivo at 10 mg/kg (Mus musculus [7]): 22.5%; inhibition (INH) (Mus musculus [9]): 97.5%; ED50 (Mus musculus [10]): 0.57 µmol/kg
Cc1c(N2C(=O)C(Cl)=C(Nc3ccc(Cl)cc3)C2=O)c(=O)n(-c2ccccc2)n1C	inactive	inactive			inactive	inactive	inactive	inactive							inactive	inactive	inactive	inactive	> 1000	97.4	Ratio (Mus musculus [4]): 33; inhibition in vivo at 10 mg/kg (Mus musculus [6]): 28.2%; inhibition in vivo at 10 mg/kg (Mus musculus [7]): 29.3%; inhibition (INH) (Mus musculus [9]): 97.4%; ED50 (Mus musculus [10]): 4.05 µmol/kg
CC(=O)Oc1ccccc1C(=O)O [ASPIRIN]																				35	inhibition in vivo at 10 mg/kg (Mus musculus [6]): 16%; inhibition in vivo at 10 mg/kg (Mus musculus [7]): 45%; inhibition (INH) (Mus musculus [9]): 83%
Cc1c(N2C(=O)C(Cl)=C(Nc3ccc(Cl)c(Cl)c3)C2=O)c(=O)n(-c2ccccc2)n1C	inactive	inactive	Active	Active	inactive	inactive	inactive	inactive	> 100	> 100	100 (≈ 209 µM)	80 (≈ 167 µM)	> 100	> 100	inactive	inactive	inactive	inactive	> 1000	75	Activity (Microsporum canis): Active; Activity (Candida albicans): Active; Activity (Pichia kudriavzevii): Active
Cc1c(N2C(=O)C(Cl)=C(NCc3ccccc3)C2=O)c(=O)n(-c2ccccc2)n1C	inactive	inactive	Active	Active	inactive	inactive	inactive	inactive	100 (≈ 236 µM)	40 (≈ 94.6 µM)	> 100	> 100	100 (≈ 236 µM)	100 (≈ 236 µM)	inactive	inactive	inactive	inactive	> 1000	35.4	Activity (Microsporum canis): Active; Activity (Candida albicans): Active; Activity (Pichia kudriavzevii): Active
Cc1c(N2C(=O)C(Cl)=C(Nc3ccccc3)C2=O)c(=O)n(-c2ccccc2)n1C	inactive	inactive	Active	Active	inactive	inactive	inactive	inactive	> 100	> 100	> 100	80 (≈ 196 µM)	> 100	> 100	inactive	inactive	inactive	inactive	> 1000	71.6	Activity (Microsporum canis): Active; Activity (Candida albicans): Active; Activity (Pichia kudriavzevii): Active
